In PubChem BioAssay:
Activity calls are given as the source filed them.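 The calls were made as follows, unless noted: active = GFP response above 150% of the DMSO level; inconclusive = fewer than 70 events counted for a yeast strain; inactive = the rest.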

Assays:
[1] = RPL19A-GFP modulators, yeast TOR pathway, confirmation, cell-based, S. cerevisiae, flow cytometry, cherry picks, mother/daughter gates (AID 2270;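 active = GFP response below 50% of the DMSO control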); settings: S. cerevisiae RPL19A-GFP strain, 3 h, at 10 µM, stronger effect = lower value, 100 = same GFP as DMSO wells
[2] = LAP4-GFP expression modulators in yeast, confirmation, cell-based, cherry picks, flow cytometry, mother/daughter gates (AID 2271;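 active = GFP response above 150% of the DMSO control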;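 also: ratio of sample to DMSO plate mean so 100% equals DMSO level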); settings: S. cerevisiae LAP4-GFP strain, 3 h, at 10 µM, stronger effect = higher value, 100 means same as DMSO control
How it was run: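 Material – Alexa Fluor 633-labelled Saccharomyces cerevisiae GFP-fusion strain, single-plex · Incubation – compound exposure 3 h at 30 °C, end-over-end rotation · Measured by – GFP by flow cytometry · Measure – median GFP fluorescence as percent of plate-mean DMSO wells · Control set – positive rapamycin (400 ng/mL), negative DMSO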

[3] = modulators of MEP2-GFP levels in yeast, confirmation, S. cerevisiae, flow cytometry GFP, cherry picks (AID 2272;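 active = GFP response above 150% of the DMSO control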;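 also: ratio of well signal to plate DMSO mean so 100% equals DMSO level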); settings: S. cerevisiae MEP2-GFP strain, 3 h, at 10 µM, stronger effect = higher value
[4] = AGP1-GFP expression modulators, hit retest, confirmation, cell-based, flow cytometry, S. cerevisiae, cherry picks (AID 2273);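 also: median GFP channel fluorescence over the whole cell population gate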; settings: S. cerevisiae AGP1-GFP strain, 3 h, at 10 µM
[5] = modulators of CIT2-GFP expression in yeast, confirmation, S. cerevisiae, GFP fusion, cherry picks, mother/daughter gates (AID 2274); settings: S. cerevisiae CIT2-GFP strain, flow cytometry, 3 h, at 10 µM, stronger effect = higher value
[6] = measured here: daughter cell gate
[7] = measured here: mother cell gate
[8] = measured here: daughter cell gate response
[9] = measured here: mother cell gate response

| Structure (SMILES) | GFP response vs DMSO [1] | GFP response vs DMSO [1, 6] [%] | GFP response vs DMSO [1, 7] [%] | GFP response relative to DMSO [2] | GFP response relative to DMSO [2, 8] [%] | GFP response relative to DMSO [2, 9] [%] | GFP response vs DMSO [3] | GFP response, % of DMSO [4] | GFP response, % of DMSO [5] | GFP response, % of DMSO [5, 6] [%] | GFP response, % of DMSO [5, 7] [%] |
| --- | --- | --- | --- | --- | --- | --- | --- | --- | --- | --- | --- |
| COc1ccc(/C=N/Nc2nc(-c3cccnc3)nc3ccccc23)cc1OC | 100% (inactive) | 99.3 | 102 | 129% (inactive) | 130 | 129 | 137% (inactive) | 104% (inactive) | 144% (inactive) | 143 | 141 |
| O=c1[nH]c(CCl)nc2cc(-c3ccc(Cl)cc3)sc12 | 95.8% (inactive) | 94.4 | 98.5 | 101% (inactive) | 99.1 | 100 | 107% (inactive) | 96.5% (inactive) | 93% (inactive) | 92 | 78.5 |
| C/C(=N/NS(=O)(=O)c1ccccc1)c1ccc(NC(=O)C(F)(F)F)cc1 | 102% (inactive) | 103 | 103 | 94.2% (inactive) | 95 | 94.6 | 99.5% (inactive) | 91% (inactive) | 95% (inactive) | 96.4 | 93.3 |
| Cc1ccc(C(=O)Oc2oc(-c3ccco3)nc2C=Nc2ccc(Cl)cc2)cc1 | 102% (inactive) | 98.3 | 98.8 | 207% (active) | 168 | 205 | 110% (inactive) | 93.8% (inactive) | 106% (inactive) | 111 | 98 |
| N/C(Cc1ccc(Cl)c(Cl)c1)=N\OC(=O)c1cccs1 | 94.9% (inactive) | 89.4 | 83 | 226% (active) | 160 | 206 | 122% (inactive) | 103% (inactive) | 176% (active) | 126 | 159 |
| CCOc1ccc(S(=O)(=O)n2ccnc2C)cc1 | 99.7% (inactive) | 100 | 98.4 | 96.2% (inactive) | 97.2 | 98.3 | 102% (inactive) | 102% (inactive) | 104% (inactive) | 103 | 104 |
| COc1ccc(OC(=O)c2cc(S(=O)(=O)N3CCCC3)ccc2Cl)cc1 | 97.6% (inactive) | 96.9 | 97.2 | 97.9% (inactive) | 99.2 | 97.2 | 98.3% (inactive) | 94.3% (inactive) | 101% (inactive) | 103 | 101 |
| COc1ccccc1-c1nnc(NC(=O)c2ccc(S(=O)(=O)N3CCCC3)cc2)o1 | 102% (inactive) | 101 | 104 | 96.2% (inactive) | 98.7 | 97.2 | 102% (inactive) | 98% (inactive) | 107% (inactive) | 105 | 107 |
| CSc1ccc(/C=C/C(=O)c2ccc(NC(C)=O)cc2)cc1 | 111% (inactive) | 93.2 | 94.5 | 111% (inactive) | 104 | 113 | 101% (inactive) | 97.5% (inactive) | 91.5% (inactive) | 90.2 | 82.1 |
| O=C(c1cccc2ccccc12)N1CCN(c2ccccc2F)CC1 | 97.8% (inactive) | 92.9 | 95.7 | 102% (inactive) | 99.1 | 102 | 101% (inactive) | 102% (inactive) | 94.4% (inactive) | 92 | 93.2 |
| CCN1CCN(C(=O)C2CCN(c3nnc(C)c4c(C)n(-c5ccc(C)cc5)nc34)CC2)CC1 | 97.2% (inactive) | 96.5 | 97.8 | 102% (inactive) | 101 | 101 | 104% (inactive) | 106% (inactive) | 99.3% (inactive) | 102 | 98 |
| CCN(Cc1ccccc1)S(=O)(=O)c1ccc(C(=O)Nc2nnc(-c3ccccc3OC)o2)cc1 | 98.4% (inactive) | 98.6 | 98.4 | 94.1% (inactive) | 92.8 | 94 | 102% (inactive) | 96.4% (inactive) | 98.3% (inactive) | 97.2 | 99.7 |
| Cc1ccc(N2C(=O)c3ccccc3NC2c2ccccc2O)cc1 (configuration not stated) | 97.2% (inactive) | 98.1 | 98.4 | 97.9% (inactive) | 96 | 96.1 | 109% (inactive) | 96.6% (inactive) | 103% (inactive) | 105 | 103 |
| CC1=NNC(=O)/C1=C\c1cn(-c2ccccc2)nc1-c1cccs1 | 92.6% (inactive) | 88 | 89.6 | 288% (active) | 122 | 269 | 103% (inactive) | 120% (inactive) | 119% (inactive) | 93.8 | 114 |
| Cc1ccccc1OC1CCN(C(=O)C2CCC(=O)N(C3CCCC3)C2)CC1 (configuration not stated) | 97.6% (inactive) | 98.4 | 97.7 | 101% (inactive) | 99.2 | 99.3 | 105% (inactive) | 96.6% (inactive) | 95.5% (inactive) | 95.4 | 95 |
| O=C(CSc1ccc(Cl)cc1)Nc1cccc(-c2nc3ccccc3[nH]2)c1 | 97.8% (inactive) | 98 | 97.8 | 101% (inactive) | 97.9 | 101 | 99.5% (inactive) | 98% (inactive) | 96.4% (inactive) | 96.4 | 95.6 |
| O=C(Nc1ccccc1C(F)(F)F)c1cc(-c2ccc(O)cc2)on1 | 98.8% (inactive) | 97 | 99.2 | 108% (inactive) | 102 | 108 | 102% (inactive) | 94% (inactive) | 101% (inactive) | 98.3 | 98 |
| C=CCNC(=O)/C(=C\c1ccc(OC)cc1)NC(=O)c1ccc([N+](=O)[O-])cc1 | 97.4% (inactive) | 97.6 | 98.7 | 97.3% (inactive) | 99.7 | 96.2 | 96.6% (inactive) | 100% (inactive) | 108% (inactive) | 108 | 110 |
| O=C(N/N=C/c1ccccn1)c1sc2ccccc2c1Cl | 103% (inactive) | 94 | 103 | 118% (inactive) | 114 | 126 | 114% (inactive) | 99.3% (inactive) | 84.7% (inactive) | 88.9 | 82.8 |
| O=[N+]([O-])c1cccnc1S(=O)(=O)c1ccccc1 | 97.6% (inactive) | 94.7 | 96.2 | 114% (inactive) | 110 | 112 | 103% (inactive) | 102% (inactive) | 90.1% (inactive) | 88.4 | 89.5 |
| O=[N+]([O-])c1cc(Cl)ccc1Sc1ccccn1 | 104% (inactive) | 102 | 103 | 98.2% (inactive) | 95.9 | 98.4 | 112% (inactive) | 99% (inactive) | 95.9% (inactive) | 95.6 | 93.2 |
| O=C(Oc1oc(-c2ccco2)nc1C=Nc1ccc(Cl)cc1)c1ccco1 | 104% (inactive) | 104 | 103 | 176% (active) | 154 | 188 | 112% (inactive) | 99.8% (inactive) | 89.7% (inactive) | 95.2 | 83.8 |
| Cc1cccn2c(=O)c(/C=C(\C#N)C(=O)NC3CCS(=O)(=O)C3)c(N3CCC(C(N)=O)CC3)nc12 (configuration not stated) | 101% (inactive) | 98.6 | 102 | 98.2% (inactive) | 97.5 | 98.4 | 99% (inactive) | 89.7% (inactive) | 97.3% (inactive) | 97.4 | 96.8 |
| CCOc1cc(/C=C2\N=C(C)OC2=O)cc(Cl)c1OCC(=O)OC | 105% (inactive) | 106 | 101 | 122% (inactive) | 120 | 125 | 101% (inactive) | 92.4% (inactive) | 93% (inactive) | 95.6 | 90.7 |
| CCCn1c(=O)c(C(=O)Nc2ccccc2C(=O)OC)c(O)c2ccccc21 | 101% (inactive) | 99 | 103 | 92.6% (inactive) | 94.1 | 95.2 | 97.8% (inactive) | 103% (inactive) | 93.9% (inactive) | 94.8 | 93.4 |
| N#C/C(=C\c1ccc(N2CCOCC2)o1)c1ccccc1 | 98.2% (inactive) | 97.3 | 98.5 | 102% (inactive) | 102 | 103 | 104% (inactive) | 93.8% (inactive) | 104% (inactive) | 104 | 103 |
| Cn1c(=O)c(C(=O)NC2CCCCCCC2)c(O)c2ccccc21 | 101% (inactive) | 102 | 103 | 93.8% (inactive) | 94.1 | 96.2 | 95.7% (inactive) | 98.9% (inactive) | 107% (inactive) | 105 | 111 |
